# Experimental data reported in ChEMBL document CHEMBL1144306, “1-Hydroxyalkyl-3-phenylthioureas as novel HDL-elevating agents” (2005).
# Experiments:
# Assay type in all cases: functional
# Rattus norvegicus [1] = assay: Effect on level of high density lipoprotein cholesterol (relative to untreated control) in cholesterol fed-male rats at 74 mg/kg/day
# In short: (§1)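 Male Sprague–Dawley rats (groups of six) fed a cholic acid- and cholesterol-supplemented diet; compound mixed into the diet, given ad libitum for eight days. Lipoproteins were separated by ultracentrifugation, and cholesterol was measured by an enzymatic colorimetric method. Results are % change versus untreated controls, with significance at p < 0.05.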
# Rattus norvegicus [2] = assay: Effect on change in body weight gain (relative to untreated control) in cholesterol fed-male rats at 74 mg/kg/day
# In short: (§2)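 Male Sprague–Dawley rats, six per group, on a cholic acid- and cholesterol-supplemented diet. Compounds were mixed into the diet and given ad libitum for eight days. Change in body weight gain is expressed as a percentage of untreated controls. Significance was set at p < 0.05 versus untreated controls.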
# Rattus norvegicus [3] = assay: Effect on level of total cholesterol (relative to untreated control) in cholesterol fed-male rats at 74 mg/kg/day; in short: as §1
# Rattus norvegicus [4] = assay: Effect on level of triglyceride in (relative to untreated control) in cholesterol fed-male rats at 74 mg/kg/day
# In short: (§3)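 Serum triglycerides were measured in groups of six male Sprague–Dawley rats on a cholic acid/cholesterol-supplemented diet. Compound was dosed in the diet, ad libitum, for eight days. Results are % change relative to untreated controls, with significance at p < 0.05.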
# Rattus norvegicus [5] = assay: Effect on level of apolipoprotein (Apo) AI (relative to untreated control) in cholesterol fed-male rats at 74 mg/kg/day
# In short: (§4)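 Six male Sprague–Dawley rats per group, fed a cholic acid/cholesterol-supplemented diet, received compound in the diet ad libitum for eight days. Serum Apo A–I was measured by SDS-PAGE or by rat competition ELISA and reported as % change versus untreated controls (p < 0.05). Gemfibrozil was the internal positive control in each study.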
# Rattus norvegicus [6] = assay: Effect on level of high density lipoprotein cholesterol (relative to untreated control) in cholesterol fed-male rats at 55 mg/kg/day
# In short: (§5)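 Cholic acid/cholesterol-fed male Sprague–Dawley rats (n = 6 per group) were dosed via diet ad libitum for eight days. Lipoproteins were separated by ultracentrifugation and HDL cholesterol was quantified by an enzymatic colorimetric method. Values are % change relative to untreated controls, with significance at p < 0.05. Gemfibrozil was the internal positive control.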
# Rattus norvegicus [7] = assay: Effect on change in body weight gain (relative to untreated control) in cholesterol fed-male rats at 55 mg/kg/day; in short: as §2
# Rattus norvegicus [8] = assay: Effect on level of total cholesterol (relative to untreated control) in cholesterol fed-male rats at 55 mg/kg/day; in short: as §1
# Rattus norvegicus [9] = assay: Effect on level of triglyceride in (relative to untreated control) in cholesterol fed-male rats at 55 mg/kg/day; in short: as §3
# Rattus norvegicus [10] = assay: Effect on level of apolipoprotein (Apo) AI (relative to untreated control) in cholesterol fed-male rats at 55 mg/kg/day; in short: as §4
# Rattus norvegicus [11] = assay: Effect on level of high density lipoprotein cholesterol (relative to untreated control) in cholesterol fed-male rats at 50 mg/kg/day; in short: as §5
# Rattus norvegicus [12] = assay: Effect on change in body weight gain (relative to untreated control) in cholesterol fed-male rats at 50 mg/kg/day; in short: as §2
# Rattus norvegicus [13] = assay: Effect on level of total cholesterol (relative to untreated control) in cholesterol fed-male rats at 50 mg/kg/day; in short: as §1
# Rattus norvegicus [14] = assay: Effect on level of apolipoprotein (Apo) AI (relative to untreated control) in cholesterol fed-male rats at 50 mg/kg/day; in short: as §4
# Rattus norvegicus [15] = assay: Effect on level of triglyceride in (relative to untreated control) in cholesterol fed-male rats at 50 mg/kg/day; in short: as §3
# Rattus norvegicus [16] = assay: Effect on level of high density lipoprotein cholesterol (relative to untreated control) in cholesterol fed-male rats at 60 mg/kg/day; in short: as §5
# Rattus norvegicus [17] = assay: Effect on change in body weight gain (relative to untreated control) in cholesterol fed-male rats at 60 mg/kg/day; in short: as §2
# Rattus norvegicus [18] = assay: Effect on level of triglyceride in (relative to untreated control) in cholesterol fed-male rats at 60 mg/kg/day; in short: as §3
# Rattus norvegicus [19] = assay: Effect on level of apolipoprotein (Apo) AI (relative to untreated control) in cholesterol fed-male rats at 60 mg/kg/day; in short: as §4
# Rattus norvegicus [20] = assay: Effect on level of total cholesterol (relative to untreated control) in cholesterol fed-male rats at 60 mg/kg/day; in short: as §1
# Rattus norvegicus [21] = assay: Effect on level of high density lipoprotein cholesterol (relative to untreated control) in cholesterol fed-male rats at 66 mg/kg/day; in short: as §1
# Rattus norvegicus [22] = assay: Effect on level of total cholesterol (relative to untreated control) in cholesterol fed-male rats at 66 mg/kg/day; in short: as §1
# Rattus norvegicus [23] = assay: Effect on change in body weight gain (relative to untreated control) in cholesterol fed-male rats at 66 mg/kg/day; in short: as §2
# Rattus norvegicus [24] = assay: Effect on level of triglyceride in (relative to untreated control) in cholesterol fed-male rats at 66 mg/kg/day; in short: as §3
# Rattus norvegicus [25] = assay: Effect on level of apolipoprotein (Apo) AI (relative to untreated control) in cholesterol fed-male rats at 66 mg/kg/day; in short: as §4
# Rattus norvegicus [26] = assay: Effect on level of high density lipoprotein cholesterol (relative to untreated control) in cholesterol fed-male rats at 68 mg/kg/day; in short: as §1
# Rattus norvegicus [27] = assay: Effect on level of total cholesterol (relative to untreated control) in cholesterol fed-male rats at 68 mg/kg/day; in short: as §1
# Rattus norvegicus [28] = assay: Effect on change in body weight gain (relative to untreated control) in cholesterol fed-male rats at 68 mg/kg/day; in short: as §2
# Rattus norvegicus [29] = assay: Effect on level of triglyceride in (relative to untreated control) in cholesterol fed-male rats at 68 mg/kg/day; in short: as §3
# Rattus norvegicus [30] = assay: Effect on level of apolipoprotein (Apo) AI (relative to untreated control) in cholesterol fed-male rats at 68 mg/kg/day; in short: as §4
# Rattus norvegicus [31] = assay: Effect on level of high density lipoprotein cholesterol (relative to untreated control) in cholesterol fed-male rats at 42 mg/kg/day; in short: as §5
# Rattus norvegicus [32] = assay: Effect on change in body weight gain (relative to untreated control) in cholesterol fed-male rats at 42 mg/kg/day; in short: as §2
# Rattus norvegicus [33] = assay: Effect on level of total cholesterol (relative to untreated control) in cholesterol fed-male rats at 42 mg/kg/day; in short: as §1
# Rattus norvegicus [34] = assay: Effect on level of triglyceride in (relative to untreated control) in cholesterol fed-male rats at 42 mg/kg/day; in short: as §3
# Rattus norvegicus [35] = assay: Effect on level of apolipoprotein (Apo) AI (relative to untreated control) in cholesterol fed-male rats at 42 mg/kg/day; in short: as §4
# Rattus norvegicus [36] = assay: Effect on level of high density lipoprotein cholesterol (relative to untreated control) in cholesterol fed-male rats at 63 mg/kg/day; in short: as §1
# Rattus norvegicus [37] = assay: Effect on change in body weight gain (relative to untreated control) in cholesterol fed-male rats at 63 mg/kg/day; in short: as §2
# Rattus norvegicus [38] = assay: Effect on level of total cholesterol (relative to untreated control) in cholesterol fed-male rats at 63 mg/kg/day; in short: as §1
# Rattus norvegicus [39] = assay: Effect on level of triglyceride in (relative to untreated control) in cholesterol fed-male rats at 63 mg/kg/day; in short: as §3
# Rattus norvegicus [40] = assay: Effect on level of apolipoprotein (Apo) AI (relative to untreated control) in cholesterol fed-male rats at 63 mg/kg/day; in short: as §4
# Rattus norvegicus [41] = assay: Effect on level of high density lipoprotein cholesterol (relative to untreated control) in cholesterol fed-male rats at 75 mg/kg/day; in short: as §1
# Rattus norvegicus [42] = assay: Effect on level of total cholesterol (relative to untreated control) in cholesterol fed-male rats at 75 mg/kg/day; in short: as §1
# Rattus norvegicus [43] = assay: Effect on level of triglyceride in (relative to untreated control) in cholesterol fed-male rats at 75 mg/kg/day; in short: as §3
# Rattus norvegicus [44] = assay: Effect on level of apolipoprotein (Apo) AI (relative to untreated control) in cholesterol fed-male rats at 75 mg/kg/day; in short: as §4
# Rattus norvegicus [45] = assay: Effect on change in body weight gain (relative to untreated control) in cholesterol fed-male rats at 75 mg/kg/day; in short: as §2
# Rattus norvegicus [46] = assay: Effect on level of apolipoprotein (Apo) AI (relative to untreated control) in cholesterol fed-male rats at 36 mg/kg/day; in short: as §4
# Rattus norvegicus [47] = assay: Effect on level of high density lipoprotein cholesterol (relative to untreated control) in cholesterol fed-male rats at 36 mg/kg/day; in short: as §5
# Rattus norvegicus [48] = assay: Effect on change in body weight gain (relative to untreated control) in cholesterol fed-male rats at 36 mg/kg/day; in short: as §2
# Rattus norvegicus [49] = assay: Effect on level of total cholesterol (relative to untreated control) in cholesterol fed-male rats at 36 mg/kg/day; in short: as §1
# Rattus norvegicus [50] = assay: Effect on level of triglyceride in (relative to untreated control) in cholesterol fed-male rats at 36 mg/kg/day; in short: as §3
smiles,measurement,setting,value
Cc1ccc(Cl)cc1/N=C(\S)NCCCO,Activity,Rattus norvegicus [1],82%
same,Activity,Rattus norvegicus [2],-63%
same,Activity,Rattus norvegicus [3],3%
same,Activity,Rattus norvegicus [4],-80%
same,Activity,Rattus norvegicus [5],24%
Cc1ccc(Cl)cc1/N=C(\S)NCCO,Activity,Rattus norvegicus [6],75%
same,Activity,Rattus norvegicus [7],-104%
same,Activity,Rattus norvegicus [8],39%
same,Activity,Rattus norvegicus [9],-53%
same,Activity,Rattus norvegicus [10],48%
Cc1ccc(C)c(OCCCC(C)(C)C(=O)O)c1 [GEMFIBROZIL],Activity,Rattus norvegicus [11],104%
same,Activity,Rattus norvegicus [12],2%
same,Activity,Rattus norvegicus [13],-23%
same,Activity,Rattus norvegicus [14],54%
same,Activity,Rattus norvegicus [15],-29%
OCC/N=C(\S)Nc1cc(Cl)cc(Cl)c1,Activity,Rattus norvegicus [16],50%
same,Activity,Rattus norvegicus [17],-90%
same,Activity,Rattus norvegicus [18],-35%
same,Activity,Rattus norvegicus [19],48%
same,Activity,Rattus norvegicus [20],9%
OCC/N=C(\S)Nc1cccc(Cl)c1,Activity,Rattus norvegicus [21],79%
same,Activity,Rattus norvegicus [22],30%
same,Activity,Rattus norvegicus [23],-70%
same,Activity,Rattus norvegicus [24],-31%
same,Activity,Rattus norvegicus [25],43%
OCC/N=C(\S)Nc1cccc(C(F)(F)F)c1,Activity,Rattus norvegicus [26],66%
same,Activity,Rattus norvegicus [27],44%
same,Activity,Rattus norvegicus [28],-76%
same,Activity,Rattus norvegicus [29],-15%
same,Activity,Rattus norvegicus [30],36%
Cc1cc(Cl)ccc1/N=C(\S)NCCO,Activity,Rattus norvegicus [31],53%
same,Activity,Rattus norvegicus [32],-229%
same,Activity,Rattus norvegicus [33],17%
same,Activity,Rattus norvegicus [34],-8%
same,Activity,Rattus norvegicus [35],18%
Cc1ccc(C)c(N/C(S)=N/CCO)c1,Activity,Rattus norvegicus [36],62%
same,Activity,Rattus norvegicus [37],-117%
same,Activity,Rattus norvegicus [38],32%
same,Activity,Rattus norvegicus [39],-32%
same,Activity,Rattus norvegicus [40],0%
Cc1ccc(Cl)cc1/N=C(\S)N(C)CCO,Activity,Rattus norvegicus [41],100%
same,Activity,Rattus norvegicus [42],29%
same,Activity,Rattus norvegicus [43],-47%
same,Activity,Rattus norvegicus [44],40%
same,Activity,Rattus norvegicus [45],-31%
COCC/N=C(\S)Nc1cc(Cl)ccc1C,Activity,Rattus norvegicus [46],33%
same,Activity,Rattus norvegicus [47],30%
same,Activity,Rattus norvegicus [48],-3%
same,Activity,Rattus norvegicus [49],20%
same,Activity,Rattus norvegicus [50],-47%
